Tests used:
Mus musculus [1] = assay: Anticonvulsant activity against strychnine-induced seizures in Albino mouse assessed as survival time at 100 mg/kg, po administered 1 hr before strychnine challenge; assay type: functional
Mus musculus [2] = assay: Anticonvulsant activity in Albino mouse assessed as protection against pentylenetetrazole-induced seizures at 100 mg/kg, ip administered 1 hr before pentylenetetrazole challenge; assay type: functional; conditions: route intraperitoneal
Outline: (§1)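 Male albino mice (25–30 g), housed in groups of 10 and acclimated ≥2 days with free food and water. Test agent suspended in water with 2% Tween 80 and given ip. PTZ 112 mg/kg ip injected 1 h later. Mice without generalized convulsions scored as protected, expressed as % protection. PD50 by log-linear regression of dose-response across 50, 100, 200 mg/kg.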

[3] = Toxicity against Albino mouse assessed as mortality after 24 hrs; assay type: organism-based; conditions: in vivo
Outline: (§2)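 Male albino mice (25–30 g), groups of 8. Single injected doses at equal log intervals (400, 800, 1600, 3200 mg/kg), bracketed by preliminary no-kill and LD100 doses. Deaths counted at 24 h. LD50 calculated by the Spearman–Karber method.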

Mus musculus [4] = assay: Anticonvulsant activity in ip dosed Albino mouse assessed as protection against pentylenetetrazole-induced seizures administered 1 hr before pentylenetetrazole challenge; assay type: functional; conditions: read-out: PD50
Outline: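 PTZ model in male albino mice (25–30 g), 10 per group. Test agents suspended in water with 2% Tween 80 and given ip at graded doses (50, 100, 200 mg/kg). Pentylenetetrazole 112 mg/kg ip given 1 h later. Absence of generalized convulsions scored as protection. PD50 obtained by log-linear regression of dose–response curves.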

[5] = Dissociation constant, pKa of the compound; assay type: physicochemical
Outline: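 Spectrophotometric pKa. Spectra of ionized and unionized forms recorded in 0.1 M HCl and 0.1 M NaOH with DMF. Absorbance read at the wavelength of maximal difference in phosphate buffer (Na2HPO4/KH2PO4, 0.15 M) with DMF at pH 7.6, 7.4, 7 and 6.8. pKa = pH + log[(Ai−A)/(A−Au)], averaged with SD.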

Mus musculus [6] = assay: Anticonvulsant activity in Albino mouse assessed as protection against pentylenetetrazole-induced seizures at 200 mg/kg, ip administered 1 hr before pentylenetetrazole challenge; assay type: functional; conditions: route intraperitoneal; outline: as §1
Mus musculus [7] = assay: Toxicity against Albino mouse assessed as mortality at 3200 mg/kg after 24 hrs; assay type: organism-based; design: dose 3200 mg/kg; conditions: in vivo; outline: as §2
Mus musculus [8] = assay: Anticonvulsant activity in Albino mouse assessed as protection against pentylenetetrazole-induced seizures at 50 mg/kg, ip administered 1 hr before pentylenetetrazole challenge; assay type: functional; conditions: route intraperitoneal; outline: as §1
Mus musculus [9] = assay: Toxicity against Albino mouse assessed as mortality at 400 mg/kg after 24 hrs; assay type: organism-based; design: dose 400 mg/kg; conditions: in vivo; outline: as §2
Mus musculus [10] = assay: Anticonvulsant activity in Albino mouse assessed as protection against pentylenetetrazole-induced seizures at 20 mg/kg, ip administered 1 hr before pentylenetetrazole challenge; assay type: functional; conditions: route intraperitoneal
Outline: (§3)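 Male albino mice (25–30 g), housed 10 per group and acclimated for at least 2 days. Dosed ip, suspended in water with 2% Tween 80. Pentylenetetrazole 112 mg/kg ip given 1 h later. Mice without generalized convulsions counted as protected; reported as % protection.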

Mus musculus [11] = assay: Anticonvulsant activity in Albino mouse assessed as protection against pentylenetetrazole-induced seizures at 10 mg/kg, ip administered 1 hr before pentylenetetrazole challenge; assay type: functional; conditions: route intraperitoneal; outline: as §3
Mus musculus [12] = assay: Anticonvulsant activity in Albino mouse assessed as protection against pentylenetetrazole-induced seizures at 30 mg/kg, ip administered 1 hr before pentylenetetrazole challenge; assay type: functional; conditions: route intraperitoneal; outline: as §3

SMILES: CCCN1C(=O)CS/C1=N/c1ccc2oc(=O)ccc2c1
- Survival (Mus musculus [1]): 5.4 min

SMILES: O=C1CS/C(=N/c2nc3ccc4oc(=O)ccc4c3s2)N1
- Activity (Mus musculus [2]): 40%
- Survival (Mus musculus [1]): 5.44 min

SMILES: CCOC(=O)c1s/c(=N/c2ccc3oc(=O)ccc3c2)n(C2CCCCC2)c1C
- Activity (Mus musculus [2]): 60%
- Survival (Mus musculus [1]): 3.14 min

SMILES: O=C(CCl)Nc1nc2ccc3oc(=O)ccc3c2s1
- Activity (Mus musculus [2]): 0%
- Survival (Mus musculus [1]): 4.4 min

SMILES: COc1ccc(-c2cs/c(=N/c3ccc4oc(=O)ccc4c3)n2C2CCCCC2)cc1
- Activity (Mus musculus [2]): 20%
- Survival (Mus musculus [1]): 4.5 min

SMILES: CCn1c(-c2ccc(Br)cc2)cs/c1=N/c1ccc2oc(=O)ccc2c1
- Activity (Mus musculus [2]): 30%
- Survival (Mus musculus [1]): 8.36 min

SMILES: CCOC(=O)c1s/c(=N/c2ccc3oc(=O)ccc3c2)n(C)c1C
- Activity (Mus musculus [2]): 0%

SMILES: CCOC(=O)c1s/c(=N/c2ccc3oc(=O)ccc3c2)n(CC)c1C
- LD50 at 24 h [3]: 1450 mg/kg
- Activity (Mus musculus [2]): 80%
- ED50 (Mus musculus [4]): 95 mg/kg
- pKa [5]: 7.44
- Activity (Mus musculus [6]): 90%
- Activity (Mus musculus [7]): Toxic
- Activity (Mus musculus [8]): 30%
- Survival (Mus musculus [1]): 5 min
- Activity (Mus musculus [9]): Non-toxic

SMILES: CCC1(c2ccccc2)C(=O)NC(=O)NC1=O [PHENOBARBITAL]
- ED50 (Mus musculus [4]): 16 mg/kg
- Activity (Mus musculus [10]): 70%
- Activity (Mus musculus [11]): 40%
- Activity (Mus musculus [12]): 90%

SMILES: CCn1c(-c2ccc(OC)cc2)cs/c1=N/c1ccc2oc(=O)ccc2c1
- Activity (Mus musculus [2]): 60%
- ED50 (Mus musculus [4]): 138 mg/kg
- pKa [5]: 7.63
- Activity (Mus musculus [6]): 60%
- Activity (Mus musculus [8]): 20%
- Survival (Mus musculus [1]): 7.55 min

SMILES: CCNc1nc2ccc3oc(=O)ccc3c2s1
- Survival (Mus musculus [1]): 6.26 min

SMILES: CNc1nc2ccc3oc(=O)ccc3c2s1
- Activity (Mus musculus [2]): 0%

SMILES: COc1ccc(-c2cs/c(=N/c3ccc4oc(=O)ccc4c3)n2-c2ccc(Cl)cc2)cc1
- Activity (Mus musculus [2]): 30%

SMILES: CCN1C(=O)CS/C1=N/c1ccc2oc(=O)ccc2c1
- Activity (Mus musculus [2]): 30%

SMILES: O=c1ccc2cc(NC(=S)Nc3ccc(Cl)cc3)ccc2o1
- Activity (Mus musculus [2]): 20%
- Survival (Mus musculus [1]): 5.33 min

SMILES: CCN1C(=O)/C(=C/c2ccc(Cl)cc2)S/C1=N/c1ccc2oc(=O)ccc2c1
- Survival (Mus musculus [1]): 5.18 min

SMILES: O=C1NC(=O)C(c2ccccc2)(c2ccccc2)N1 [PHENYTOIN]
- Survival (Mus musculus [1]): 13.8 min

SMILES: CCN1C(=O)/C(=C/c2ccc([N+](=O)[O-])cc2)S/C1=N/c1ccc2oc(=O)ccc2c1
- Activity (Mus musculus [2]): 30%
- Survival (Mus musculus [1]): 4.85 min

SMILES: CCNC(=S)Nc1ccc2oc(=O)ccc2c1
- Activity (Mus musculus [2]): 60%
- ED50 (Mus musculus [4]): 125 mg/kg
- pKa [5]: 5.62
- Activity (Mus musculus [6]): 70%
- Activity (Mus musculus [8]): 20%
- Survival (Mus musculus [1]): 3.92 min

SMILES: O=c1ccc2cc(NC(=S)NC3CCCCC3)ccc2o1
- Activity (Mus musculus [2]): 30%
- Survival (Mus musculus [1]): 5.02 min

From ChEMBL document CHEMBL1150357, “Synthesis and preliminary evaluation of some substituted coumarins as anticonvulsant agents” (Bioorg Med Chem, 2008)
